Results from ChEMBL document CHEMBL1155242, “Radiolabeled 5-iodo-3'-O-(17beta-succinyl-5alpha-androstan-3-one)-2'-deoxyuridine and its 5'-monophosphate for imaging and therapy of androgen receptor-positive cancers: synthesis and biological evaluation” (J Med Chem, 2009).

Assays:
[1] = Stability in mouse serum assessed as intact compound remaining at 10 to 20 uCi/mL after 10 mins by size-exclusion HPLC analysis; assay type: ADME, cell-free; conditions: read-out: Stability
How it was run: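 The compound was incubated in mouse serum, which lacks circulating SHBG. Aliquots were analysed on size-exclusion HPLC (TSK3000; phosphate/Na2SO4 buffer, pH 6.8, then an acetonitrile gradient). Extracts were analysed by C18 reversed-phase HPLC to measure intact compound remaining over time.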

[2] = target: T1, Sex hormone-binding globulin (Oryctolagus cuniculus, UniProt P15196); test: Binding affinity to rabbit sex hormone binding globulin assessed as intact compound remaining at 10 to 20 uCi/mL after 60 mins by size-exclusion HPLC analysis; assay type: ADME; conditions: read-out: Stability
T1 sequence (P15196 whole entry): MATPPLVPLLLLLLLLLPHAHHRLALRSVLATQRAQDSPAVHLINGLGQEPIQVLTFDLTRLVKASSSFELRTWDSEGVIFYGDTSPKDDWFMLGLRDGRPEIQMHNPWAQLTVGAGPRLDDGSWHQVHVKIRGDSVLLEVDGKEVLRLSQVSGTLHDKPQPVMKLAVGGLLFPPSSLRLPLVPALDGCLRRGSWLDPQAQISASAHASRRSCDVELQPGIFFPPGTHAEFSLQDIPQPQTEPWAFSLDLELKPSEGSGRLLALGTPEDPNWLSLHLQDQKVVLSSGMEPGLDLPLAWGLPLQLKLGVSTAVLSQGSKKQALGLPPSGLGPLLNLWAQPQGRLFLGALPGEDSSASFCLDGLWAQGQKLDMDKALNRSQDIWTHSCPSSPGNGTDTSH
How it was run: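 Radioligand incubated 60 min in rabbit serum; size-exclusion HPLC as for SHBG binding (phosphate/Na2SO4 pH 6.8, then CH3CN gradient) for SHBG-bound peak, with extracts run on C18 for intact compound.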

[3] = Stability in rabbit serum assessed as half life at 10 to 20 uCi/mL by size-exclusion HPLC analysis; assay type: ADME, cell-free, Oryctolagus cuniculus
How it was run: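 The compound was incubated with rabbit or human serum at ambient temperature, and aliquots were taken at 1, 5 and 24 h. Aliquots were run on size-exclusion HPLC (TSK3000; 0.1 M potassium phosphate/0.1 M Na2SO4, pH 6.8, then an acetonitrile gradient). Extracts were run on C18 reversed-phase HPLC (water/acetonitrile with 0.07% TFA). Half-lives came from a monoexponential fit.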

[4] = Stability in human OVCAR-3 cells expressing androgen receptor assessed as assessed as compound degradation at 0.01 to 5 uCi/mL up to 24 hrs by silica gel instant thin layer chromatography; assay type: ADME, cell-based; conditions: read-out: Activity
[5] = Clearance in peritoneal cavity of athymic NCr mouse xenografted with human OVCAR-3 cells assessed as half life at 1.12 uCi, ip by gamma counting; assay type: ADME, organism-based; conditions: in vivo
How it was run: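 Peritoneal clearance measured in athymic NCr-nu/nu mice bearing intraperitoneal NIH:OVCAR-3 xenografts after an ip dose of the 125I compound. The peritoneal cavity was lavaged, and 125I was counted in the lavage and in the recovered tumor cells. Half-lives were estimated from the clearance curves.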

[6] = Ratio of drug level in tumor to liver in athymic NCr mouse xenografted with human OVCAR-3 cells at 180 uCi, ip administered 9 days after tumor implantation as six fractionated doses every 4 days measured after 24 hrs by gamma counting; assay type: ADME, organism-based; conditions: in vivo
[7] = Ratio of drug level in tumor to spleen in athymic NCr mouse xenografted with human OVCAR-3 cells at 180 uCi, ip administered 9 days after tumor implantation as six fractionated doses every 4 days measured after 48 hrs by gamma counting; assay type: ADME, organism-based; conditions: in vivo
[8] = Ratio of drug level in tumor to kidney in athymic NCr mouse xenografted with human OVCAR-3 cells at 180 uCi, ip administered 9 days after tumor implantation as six fractionated doses every 4 days measured after 72 hrs by gamma counting; assay type: ADME, organism-based; conditions: in vivo
[9] = target: T2, Sex hormone-binding globulin (Homo sapiens, UniProt P04278); test: Binding affinity to human sex hormone binding globulin after 30 mins by size-exclusion HPLC analysis; assay type: ADME
T2 sequence (P04278 whole entry): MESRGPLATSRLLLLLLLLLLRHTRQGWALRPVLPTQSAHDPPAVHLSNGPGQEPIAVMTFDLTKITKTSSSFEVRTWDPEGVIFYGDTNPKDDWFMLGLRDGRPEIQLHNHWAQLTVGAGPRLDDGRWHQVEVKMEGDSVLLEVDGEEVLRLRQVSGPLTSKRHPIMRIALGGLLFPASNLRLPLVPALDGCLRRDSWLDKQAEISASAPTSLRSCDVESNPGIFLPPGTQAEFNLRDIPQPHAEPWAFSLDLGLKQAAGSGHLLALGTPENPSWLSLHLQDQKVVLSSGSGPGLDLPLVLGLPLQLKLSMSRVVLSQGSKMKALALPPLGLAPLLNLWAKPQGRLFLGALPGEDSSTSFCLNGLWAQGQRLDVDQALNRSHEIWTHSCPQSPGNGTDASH
How it was run: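 Purified human SHBG diluted in PBS pH 7.1 to a range of concentrations; radioligand in CH3CN (10 μL, ~5.4 μCi average) added, vortexed, 30 min at ambient temperature. Aliquots analysed by size-exclusion HPLC for SHBG-bound peak.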

[10] = target: T2, Sex hormone-binding globulin; test: Binding affinity to human sex hormone binding globulin at 20 uCi after 60 mins by size-exclusion HPLC analysis; assay type: ADME; conditions: 1 h
How it was run: (§1)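 Radioligand incubated 60 min with purified human SHBG or with human, rabbit or mouse serum. Size-exclusion HPLC (TSK3000): 0.1 M potassium phosphate/0.1 M Na2SO4 1:1 pH 6.8 for 20 min, then 0–40% CH3CN over 20 min, held 30 min, 0.7 mL/min.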

[11] = target: T1, Sex hormone-binding globulin; test: Binding affinity to rabbit sex hormone binding globulin at 20 uCi after 60 mins by size-exclusion HPLC analysis; assay type: ADME; conditions: 1 h; how it was run: as §1
[12] = target: Albumin (Mus musculus, UniProt P07724); test: Binding affinity to mouse serum albumin at 20 uCi after 60 mins by size-exclusion HPLC analysis; assay type: ADME; conditions: isolated protein, 1 h
Albumin, sequence (P07724 whole entry): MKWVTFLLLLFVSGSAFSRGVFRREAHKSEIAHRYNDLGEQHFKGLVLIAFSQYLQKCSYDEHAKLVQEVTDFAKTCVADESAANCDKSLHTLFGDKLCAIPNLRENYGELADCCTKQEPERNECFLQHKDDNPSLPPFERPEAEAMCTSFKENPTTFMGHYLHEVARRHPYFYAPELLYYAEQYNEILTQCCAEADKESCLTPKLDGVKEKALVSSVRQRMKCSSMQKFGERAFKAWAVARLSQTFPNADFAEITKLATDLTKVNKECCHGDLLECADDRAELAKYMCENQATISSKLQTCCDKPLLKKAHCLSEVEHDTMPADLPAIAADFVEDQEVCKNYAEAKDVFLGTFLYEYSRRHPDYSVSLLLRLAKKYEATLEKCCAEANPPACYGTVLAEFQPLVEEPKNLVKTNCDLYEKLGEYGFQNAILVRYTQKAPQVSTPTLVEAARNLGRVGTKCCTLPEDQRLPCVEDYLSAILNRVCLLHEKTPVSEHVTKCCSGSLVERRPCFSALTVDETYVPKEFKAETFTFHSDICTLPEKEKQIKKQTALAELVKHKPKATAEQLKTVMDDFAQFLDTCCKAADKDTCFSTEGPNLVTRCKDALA

[13] = tested on: LNCaP; test: Cellular uptake in nonproliferating human LNCAP cells expressing androgen receptor after 48 hrs by gamma counting in presence of 1 uM DHT relative to uptake in absence of DHT; assay type: ADME, cell-based
[14] = tested on: Mus musculus; test: Toxicity in athymic NCr mouse xenografted with human OVCAR-3 cells assessed as hematocrit level at 0.25 mCi, ip administered 31 days after tumor implantation as single bolus dose measured 55 days after implantation by gamma counting in presence of SHBG (Rvb= 51.4 +/- 1.6 %); assay type: organism-based; conditions: in vivo, 1320 h
[15] = Biodistribution in uterus of athymic NCr mouse xenografted with human OVCAR-3 cells assessed per gram of tissue at an average 39.5 uCi/dose, ip administered 9 days after tumor implantation as six fractionated doses every 4 days measured after 2 weeks of last dose by gamma counting; assay type: ADME, organism-based; conditions: in vivo, 336 h
How it was run: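 OVCAR-3-bearing and healthy athymic mice given fractionated ip doses on the six-dose every-4-days schedule; tissues, tumor and lavaged cells γ-counted at necropsy, %ID/g; DNA-bound 125I in cells measured as cpm/cell.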

SMILES	remaining at 10 min [1]	remaining at 1 h [2]	t1/2 [3]	metabolised at 24 h [4]	t1/2 [5]	Ratio [6]	Ratio [7]	Ratio [8]	Kd [9]	Bmax ([9]; human, 0.5 h)	Activity [10]	Activity [11]	Activity [12]	Drug uptake [13]	Activity [14]	Drug uptake [15]
C[C@]12CCC(=O)C[C@@H]1CC[C@@H]1[C@@H]2CC[C@]2(C)[C@@H](OC(=O)CCC(=O)O[C@H]3C[C@H](n4cc([125I])c(=O)[nH]c4=O)O[C@@H]3CO)CC[C@@H]12	< 1.5%	> 84%	5.7 h	1.1%	68 h	65	24.8	31.9	–	–	–	–	–	–	–	–
C[C@]12CCC(=O)C[C@@H]1CC[C@@H]1[C@@H]2CC[C@]2(C)[C@@H](OC(=O)CCC(=O)O[C@H]3C[C@H](n4cc([125I])c(=O)[nH]c4=O)O[C@@H]3COP(=O)(O)O)CC[C@@H]12	–	–	–	–	–	–	–	–	17.2 nM	4.5 nM	Active	Active	Active	30%	55.2%	0.027 %ID
